Measured values pooled from the literature.
Protocols differ between the studies behind these lines.
Target: Serine/threonine-protein kinase mTOR (MTOR, Homo sapiens, UniProt P42345)

COc1cnc(Nc2cccc(S(N)(=O)=O)c2)nc1N1CCN(c2ccccc2)CC1
remaining binding (binding; competition with immobilised ligand; 1 µM): 93%

O=C(NCC1CCOCC1)c1n[nH]cc1NC(=O)c1c(F)cccc1F
remaining binding (binding; competition with immobilised ligand; 1 µM): 100%

N[C@H]1CCN(c2nccc(-c3cnn4ncccc34)n2)C1
remaining binding (binding; 1 µM): 66%

O=C(c1ccc(Nc2nccc(-c3cc4ccccc4s3)n2)cc1)N1CCC(N2CCCC2)CC1
remaining binding (binding; competition with immobilised ligand; 1 µM): 100%

O=C(O)c1cc(-c2ccc(C3CCNCC3)cc2)c2ccc(-c3ccc(C(F)(F)F)cc3)cc2c1
remaining binding (cell-free assay; competition with immobilised ligand; 1 µM): 90%

CNC(=O)[C@@H]1CC[C@@H](n2c(-c3ccc4cnccc4c3)nc3ccc(C(=O)NCc4cccc(C(N)=O)c4)cc32)C1
remaining binding (binding; competition with immobilised ligand; 1 µM): 66%

CN(C)C(=O)Cn1cc(-c2nc(C3(c4ccc(-c5cnc(N)nc5)cc4)CC3)no2)cn1
remaining binding (cell-free assay; competition with immobilised ligand; 1 µM): 91%

CC1CCCN1c1nccc(-c2cnn3ncccc23)n1 (stereo not drawn)
remaining binding (binding; 1 µM): 95%

c1ccc(N2CCN(Cc3nc4ccccc4[nH]3)CC2)nc1
remaining binding (cell-free assay; competition with immobilised ligand; 1 µM): 100%

c1cncc(-c2cccc(Nc3nccc(NC4CCCCC4)n3)c2)c1
remaining binding (binding; competition with immobilised ligand; 10 µM): 94%

c1cnn2ncc(-c3ccnc(N4CCC45COC5)n3)c2c1
remaining binding (binding; 1 µM): 96%

O=C(c1ccc(Nc2ncc(Cl)c(-c3ccc(Cl)s3)n2)cc1)N1CCC(N2CCCC2)CC1
remaining binding (binding; competition with immobilised ligand; 1 µM): 86%

C[C@@H](c1ccc(-n2cnc3c(N)ncnc32)cc1)N1CCc2nn(C)c(Cc3ccccc3)c2C1=O
remaining binding (binding; competition with immobilised ligand; 0.1 µM): 83%

CCC(=O)N[C@H]1CC[C@@H](C(=O)N(C)c2ccc(-c3nc4ccccc4o3)cc2)C1
remaining binding (cell-free assay; competition with immobilised ligand; 1 µM): 92%

CN(C)c1ncc(F)c(-c2cnn3ncccc23)n1
remaining binding (binding; 1 µM): 100%

CN(C)CC#Cc1ccc(OCCCc2sc(N3CCc4cccc(C(=O)Nc5nc6ccccc6s5)c4C3)nc2C(=O)O)c(F)c1
remaining binding (cell-free assay; competition with immobilised ligand; 1 µM): 100%

CCN1CCN(Cc2ccc(C(=O)Nc3ccc(C)c(Oc4ccc5c(c4)CC(=O)N5)c3)cc2C(F)(F)F)CC1
remaining binding (binding; competition with immobilised ligand; 1 µM): 100%

C[C@@H]1CCN(c2nccc(-c3cnn4ncccc34)n2)C1
remaining binding (binding; 1 µM): 97%

O=C(c1ccc(Nc2ncc(Cl)c(-c3cc4ccccc4s3)n2)cc1)N1CCC(N2CCCC2)CC1
remaining binding (binding; competition with immobilised ligand; 1 µM): 80%

CN(C)c1ncnc(-c2ccc3nc(Nc4cc(CN5CCN(C(=O)CC(F)(F)F)CC5)ccn4)[nH]c3c2)c1Cl
remaining binding (cell-free assay; competition with immobilised ligand; 1 µM): 100%

COc1ccnn2ncc(-c3ccnc(N(C)C)n3)c12
remaining binding (binding; 1 µM): 95%
